Columns and labels:
[1] = target: T1, Serotonin 3 (5-HT3) receptor (Rattus norvegicus, UniProt P35563+Q9JJ16); experiment: Binding affinity at 5-hydroxytryptamine 3 receptor in rat cortical membrane by [3H]graniestron displacement.; type: cell membranes
T1 sequence (P35563 whole entry): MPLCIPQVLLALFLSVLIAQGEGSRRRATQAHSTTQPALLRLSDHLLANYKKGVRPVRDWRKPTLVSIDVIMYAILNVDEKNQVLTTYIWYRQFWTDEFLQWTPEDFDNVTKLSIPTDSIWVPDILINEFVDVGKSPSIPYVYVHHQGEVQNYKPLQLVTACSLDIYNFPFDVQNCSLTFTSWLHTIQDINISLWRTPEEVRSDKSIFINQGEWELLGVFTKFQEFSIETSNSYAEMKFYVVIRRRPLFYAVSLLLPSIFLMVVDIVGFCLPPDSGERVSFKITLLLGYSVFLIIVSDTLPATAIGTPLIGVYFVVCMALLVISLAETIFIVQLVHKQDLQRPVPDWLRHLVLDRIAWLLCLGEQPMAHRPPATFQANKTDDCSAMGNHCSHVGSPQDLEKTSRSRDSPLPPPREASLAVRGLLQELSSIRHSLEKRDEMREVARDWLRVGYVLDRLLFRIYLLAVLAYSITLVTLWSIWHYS
T1 sequence (Q9JJ16 whole entry): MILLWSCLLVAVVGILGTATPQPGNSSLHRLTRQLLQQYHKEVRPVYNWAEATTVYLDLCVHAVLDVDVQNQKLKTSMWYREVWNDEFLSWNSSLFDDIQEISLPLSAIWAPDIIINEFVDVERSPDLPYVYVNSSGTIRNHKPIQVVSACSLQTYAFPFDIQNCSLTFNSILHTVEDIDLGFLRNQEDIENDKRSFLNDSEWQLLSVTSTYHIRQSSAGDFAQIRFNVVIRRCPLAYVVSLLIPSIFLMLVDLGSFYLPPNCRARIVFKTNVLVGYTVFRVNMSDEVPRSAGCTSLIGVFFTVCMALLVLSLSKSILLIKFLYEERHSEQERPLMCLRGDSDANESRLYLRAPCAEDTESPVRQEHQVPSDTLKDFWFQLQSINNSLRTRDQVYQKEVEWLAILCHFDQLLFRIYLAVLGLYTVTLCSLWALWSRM
In short: (§1)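 Cortex and hippocampus of male Wistar rats homogenized in 50 mM Hepes pH 7.4 and assayed in 50 mM Hepes HCl pH 7.4. Filtered on GF/B presoaked in 0.1% polyethylenimine. Ki by Cheng-Prusoff from IC50. Mean ± SEM of three.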

[2] = target: T1, Serotonin 3 (5-HT3) receptor; experiment: Ability to displace [3H]granisetron specifically bound to 5-hydroxytryptamine 3 receptor in rat cortical membrane; type: cell membranes; in short: as §1
[3] = target: T2, 5-hydroxytryptamine receptor 1A (Rattus norvegicus, UniProt P19327); experiment: Ability to displace [3H]- -OH-DPAT bound to 5-hydroxytryptamine 1A receptor in rat hippocampus; type: tissue-based
T2 sequence (P19327 whole entry): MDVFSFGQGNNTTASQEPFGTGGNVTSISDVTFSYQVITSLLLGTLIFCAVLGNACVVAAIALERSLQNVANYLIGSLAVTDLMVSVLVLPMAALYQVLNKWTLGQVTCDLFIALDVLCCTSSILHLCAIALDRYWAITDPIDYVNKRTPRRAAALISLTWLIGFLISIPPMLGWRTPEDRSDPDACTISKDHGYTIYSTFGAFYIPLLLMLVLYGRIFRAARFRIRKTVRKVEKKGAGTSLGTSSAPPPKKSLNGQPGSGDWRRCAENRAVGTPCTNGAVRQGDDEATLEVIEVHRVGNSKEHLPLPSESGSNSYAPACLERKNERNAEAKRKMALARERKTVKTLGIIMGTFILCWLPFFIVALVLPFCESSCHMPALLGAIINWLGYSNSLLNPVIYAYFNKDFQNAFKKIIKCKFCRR
In short: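 Male Wistar rat hippocampal membranes in 50 mM Tris HCl pH 7.4. Stopped by GF/B filtration, counted by scintillation. IC50 from competition curves, converted to Ki by Cheng-Prusoff. Mean ± SEM of three determinations.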

[4] = target: Sodium-dependent serotonin transporter (Rattus norvegicus, UniProt P31652); experiment: Ability to displace [3H]paroxetine bound to Serotonin transporter receptor in rat forebrain
In short: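 Rat forebrain membranes (male Wistar), stored at -80 °C, in 50 mM Tris HCl pH 7.4. Nonspecific binding with 1 μM 6-nitroquipazine. Filtered on GF/B presoaked in 0.5% polyethylenimine. Ki from IC50 via Cheng-Prusoff. Mean ± SEM of three.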

[5] = target: 5-hydroxytryptamine receptor 2A (Rattus norvegicus, UniProt P14842); experiment: Ability to displace [3H]ketanserin bound to 5-hydroxytryptamine 2A receptor in rat pre-frontal cortex; type: tissue-based
In short: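 Rat prefrontal cortex membranes (male Wistar) in 50 mM Tris HCl pH 7.7. […] Nonspecific binding with 3 μM ketanserin. Filtered and counted by scintillation. IC50 converted to Ki via Cheng-Prusoff. Mean ± SEM of three determinations.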

[6] = target: T3, 5-hydroxytryptamine receptor 2C (Rattus norvegicus, UniProt P08909); experiment: Ability to displace [3H]mesulergine bound to 5-hydroxytryptamine 2C receptor in rat cortex; type: tissue-based
T3 sequence (P08909 whole entry): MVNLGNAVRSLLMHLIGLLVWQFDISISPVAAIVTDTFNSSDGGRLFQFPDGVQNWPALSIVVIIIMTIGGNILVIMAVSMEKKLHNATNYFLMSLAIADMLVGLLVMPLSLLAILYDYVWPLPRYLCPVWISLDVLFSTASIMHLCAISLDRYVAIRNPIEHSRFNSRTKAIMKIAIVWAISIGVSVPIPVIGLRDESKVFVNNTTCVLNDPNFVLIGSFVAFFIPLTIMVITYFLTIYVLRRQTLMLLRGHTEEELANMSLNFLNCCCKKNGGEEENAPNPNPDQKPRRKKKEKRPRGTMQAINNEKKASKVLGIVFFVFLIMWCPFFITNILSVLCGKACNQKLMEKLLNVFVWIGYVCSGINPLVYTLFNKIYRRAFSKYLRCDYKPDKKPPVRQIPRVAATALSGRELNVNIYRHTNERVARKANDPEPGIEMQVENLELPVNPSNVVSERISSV
In short: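 Cortical membranes from male Wistar rats in 50 mM Tris HCl pH 7.7 with 10 μM pargyline, 4 mM CaCl2 and 0.1% ascorbic acid. Nonspecific binding with 1 μM mianserine. Filtration assay. Ki from IC50 via Cheng-Prusoff. Mean ± SEM, n=3.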

[7] = target: 5-hydroxytryptamine receptor 1B (Rattus norvegicus, UniProt P28564); experiment: Ability to displace [3H]5-HT bound to 5-hydroxytryptamine 1B receptor in rat striatum; type: tissue-based
In short: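 Striatal membranes from male Wistar rats in 50 mM Tris HCl pH 7.7 with 10 μM pargyline, 4 mM CaCl2 and 0.1% ascorbic acid. Filtration and scintillation counting. Ki from IC50 via Cheng-Prusoff. Mean ± SEM, n=3.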

5-hydroxytryptamine receptor 2A, sequence (P14842 whole entry): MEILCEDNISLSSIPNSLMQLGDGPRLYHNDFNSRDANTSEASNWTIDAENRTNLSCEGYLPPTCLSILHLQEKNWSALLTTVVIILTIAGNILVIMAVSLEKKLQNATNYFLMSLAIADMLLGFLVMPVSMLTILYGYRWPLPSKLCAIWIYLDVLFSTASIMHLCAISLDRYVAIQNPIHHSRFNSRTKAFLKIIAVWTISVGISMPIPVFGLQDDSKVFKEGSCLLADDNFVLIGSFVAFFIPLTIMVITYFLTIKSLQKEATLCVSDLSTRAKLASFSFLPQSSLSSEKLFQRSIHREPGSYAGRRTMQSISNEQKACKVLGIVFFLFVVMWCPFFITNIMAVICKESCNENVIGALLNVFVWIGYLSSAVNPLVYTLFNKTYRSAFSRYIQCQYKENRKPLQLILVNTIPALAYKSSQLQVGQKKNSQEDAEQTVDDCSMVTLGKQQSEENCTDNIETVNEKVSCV
5-hydroxytryptamine receptor 1B, sequence (P28564 whole entry): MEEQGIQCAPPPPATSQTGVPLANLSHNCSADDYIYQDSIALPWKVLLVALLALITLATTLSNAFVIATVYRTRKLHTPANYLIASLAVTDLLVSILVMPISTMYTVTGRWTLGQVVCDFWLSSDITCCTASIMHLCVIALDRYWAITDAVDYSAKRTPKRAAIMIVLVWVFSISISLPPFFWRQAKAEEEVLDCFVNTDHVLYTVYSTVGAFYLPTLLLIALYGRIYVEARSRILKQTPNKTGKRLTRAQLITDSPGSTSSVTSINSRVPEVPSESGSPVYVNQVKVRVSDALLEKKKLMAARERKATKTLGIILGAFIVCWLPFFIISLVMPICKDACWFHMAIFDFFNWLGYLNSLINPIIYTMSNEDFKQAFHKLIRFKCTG
Sodium-dependent serotonin transporter, sequence (P31652 whole entry): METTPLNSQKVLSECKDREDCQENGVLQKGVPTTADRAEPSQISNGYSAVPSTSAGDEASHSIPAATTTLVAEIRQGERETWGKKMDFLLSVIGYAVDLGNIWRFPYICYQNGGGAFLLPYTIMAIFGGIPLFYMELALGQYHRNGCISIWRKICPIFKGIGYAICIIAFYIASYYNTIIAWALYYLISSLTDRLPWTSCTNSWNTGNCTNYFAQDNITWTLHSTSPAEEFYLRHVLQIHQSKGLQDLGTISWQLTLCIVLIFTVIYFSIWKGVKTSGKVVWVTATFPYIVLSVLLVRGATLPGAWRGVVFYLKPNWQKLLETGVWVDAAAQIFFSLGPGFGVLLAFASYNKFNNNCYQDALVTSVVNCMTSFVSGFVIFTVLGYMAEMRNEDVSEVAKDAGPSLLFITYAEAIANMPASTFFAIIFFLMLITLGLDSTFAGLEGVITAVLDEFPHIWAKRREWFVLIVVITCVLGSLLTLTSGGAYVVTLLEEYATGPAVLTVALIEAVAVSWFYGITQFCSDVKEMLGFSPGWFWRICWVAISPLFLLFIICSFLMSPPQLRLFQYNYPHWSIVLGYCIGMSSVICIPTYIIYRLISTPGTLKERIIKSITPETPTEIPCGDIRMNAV

Ki [2] | Ki [1] | Structure (SMILES) | further results
11 nM | – | c1ccc(CN2CCN(c3nc4ccccc4c4c3CCCC4)CC2)cc1 | –
660 nM | 661 nM | CN1CCN(c2ccc3c(n2)C2CCCCC2CC3)CC1 (stereo not given) | –
110 nM | 110 nM | CN1CCN(c2nc3c(c4c2CCCC4)CCCC3)CC1 | –
1.9 nM | – | CCN1CCN(c2nc3ccccc3c3c2CCCC3)CC1 | –
830 nM | 832 nM | CN1CCN(c2ccc3c(n2)CCc2ccccc2-3)CC1 | –
0.83 nM | 0.832 nM | CN1CCN(c2nc3ccccc3c3c2CC2CCC3C2)CC1 (stereo not given) | Ki [3]: 2400 nM; Ki [4]: 24000 nM; Ki [5]: 3700 nM; Ki [6]: 2800 nM; Ki [7]: 2300 nM
200 nM | 200 nM | CN1CCN(c2ccc3ccc4ccccc4c3n2)CC1 | –
200 nM | 200 nM | CN1CCN(c2ccc3c(n2)-c2ccccc2CC3)CC1 | –
14 nM | 14.1 nM | CN1CCN(c2ccc3c(n2)-c2ccccc2C3)CC1 | Ki [3]: 5700 nM; Ki [4]: 59 nM; Ki [5]: 2600 nM; Ki [6]: 16000 nM; Ki [7]: 3800 nM
4.8 nM | – | CN1CCCN(c2nc3ccccc3c3c2CCCC3)CC1 | –
1.9 nM | 1.91 nM | CN1CCN(c2nc3ccccc3c3ccccc23)CC1 | –
0.23 nM | 0.229 nM | CN1CCN(c2nc3ccccc3c3c2CCCC3)CC1 | Ki [3]: 2800 nM; Ki [4]: 12000 nM; Ki [5]: 3000 nM; Ki [6]: 4400 nM; Ki [7]: > 4000 nM
1.7 nM | – | c1ccc2c3c(c(N4CCNCC4)nc2c1)CCCC3 | –
– | – | c1ccc2nc(N3CCNCC3)ccc2c1 [QUIPAZINE] | Ki [6]: 190 nM; Ki [7]: 310 nM

Structure (SMILES) | Ki [2] | Ki [1] | further results
CN1CCN(c2cccc(C34C[C@H]5C[C@@H](C3)C[C@@H](C4)C5)n2)CC1 | > 550 nM | – | Log Ki [1]: < -6.26
C[N+]1(C)CCN(c2nc3ccccc3c3c2CCCC3)CC1 | 13 nM | – | –
c1ccc2c3c(c(N4CCOCC4)nc2c1)CCCC3 | > 17000 nM | – | –
CN1CCN(c2ccc3c(n2)-c2ccccc2CCC3)CC1 | > 550 nM | – | Log Ki [1]: < -6.26
CN1CCN(c2ccc3ccccc3n2)CC1 | 3 nM | 3.02 nM | –
O=[N+]([O-])c1ccc2nc(N3CCNCC3)ccc2c1 [6-NITROQUIPAZINE] | 58 nM | – | Ki [4]: 0.12 nM
CCCN(CCC)C1CCc2cccc(O)c2C1 (stereo not given) [8-OH-DPAT] | 1.2 nM | – | –

Reference: ChEMBL document CHEMBL1131485, “Novel potent and selective central 5-HT3 receptor ligands provided with different intrinsic efficacy. 1. Mapping the central 5-HT3 receptor binding site by arylpiperazine derivatives” (J Med Chem, 1998)
